Assay results: ChEMBL document CHEMBL1149279, “2,4,6-trisubstituted pyrimidines as a new class of selective adenosine A1 receptor antagonists” (J Med Chem, 2004)

Columns and labels:
[1] = target: T1, Adenosine receptor A3 (Homo sapiens) (UniProt P0DMS8); test: Displacement of [125I]AB-MECA from human adenosine A3 receptor expressed in HEK293 cells at 1 uM; format: cell-based
T1 sequence (whole entry): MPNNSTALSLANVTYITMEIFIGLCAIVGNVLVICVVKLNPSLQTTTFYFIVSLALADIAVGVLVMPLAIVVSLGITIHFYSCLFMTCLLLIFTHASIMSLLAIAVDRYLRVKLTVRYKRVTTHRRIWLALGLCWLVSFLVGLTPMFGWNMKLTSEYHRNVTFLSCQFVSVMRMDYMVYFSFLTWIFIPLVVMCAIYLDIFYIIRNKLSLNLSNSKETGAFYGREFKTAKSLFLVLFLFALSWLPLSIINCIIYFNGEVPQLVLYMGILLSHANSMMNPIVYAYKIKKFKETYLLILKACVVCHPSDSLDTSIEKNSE

[2] = target: T2, Adenosine receptor A1 (Homo sapiens, UniProt P30542); test: Displacement of [3H]DPCPX from human adenosine A1 receptor expressed in CHO cells; format: cell-based
T2 sequence (P30542 whole entry): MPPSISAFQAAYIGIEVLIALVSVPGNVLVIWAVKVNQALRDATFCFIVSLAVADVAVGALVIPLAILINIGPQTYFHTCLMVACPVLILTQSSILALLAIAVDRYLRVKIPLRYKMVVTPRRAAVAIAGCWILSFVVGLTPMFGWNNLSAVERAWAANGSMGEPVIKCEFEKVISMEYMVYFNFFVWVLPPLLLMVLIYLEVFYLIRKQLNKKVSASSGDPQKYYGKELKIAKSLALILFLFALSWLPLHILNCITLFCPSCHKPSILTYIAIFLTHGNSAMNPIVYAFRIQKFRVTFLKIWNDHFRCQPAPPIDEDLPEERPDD

[3] = target: T3, Adenosine receptor A2a (Homo sapiens, UniProt P29274); test: Displacement of [3H]ZM241385 from human adenosine A2A receptor expressed in HEK293 cells at 1 uM; format: cell-based
[4] = target: T4, Adenosine receptor A3 (Homo sapiens, UniProt P0DMS8); test: Displacement of [125I]AB-MECA from human adenosine A3 receptor expressed in HEK293 cells; format: cell-based
T4 sequence (P0DMS8 whole entry): T1 sequence (whole entry)

[5] = target: Adenosine receptors; A1 & A3 (Homo sapiens) (UniProt P30542+P0DMS8); test: Selectivity for human adenosine A1 receptor over human adenosine A3 receptor; format: protein assay
[6] = target: T3, Adenosine receptor A2a; test: Displacement of [3H]ZM-241385 from human adenosine A2A receptor expressed in HEK293 cells; format: cell-based
[7] = target: T5, Adenosine receptor A1 (Homo sapiens) (UniProt P30542); test: Displacement of [3H]DPCPX from human adenosine A1 receptor expressed in CHO cells at 1 uM; format: cell-based
T5 sequence (whole entry): T2 sequence (P30542 whole entry)

[8] = target: T6, Adenosine receptor A2b (Homo sapiens) (UniProt P29275); test: Displacement of [3H]MRS1754 from human adenosine A2B receptor expressed in CHO cells at 1 uM; format: cell-based
T6 sequence (whole entry): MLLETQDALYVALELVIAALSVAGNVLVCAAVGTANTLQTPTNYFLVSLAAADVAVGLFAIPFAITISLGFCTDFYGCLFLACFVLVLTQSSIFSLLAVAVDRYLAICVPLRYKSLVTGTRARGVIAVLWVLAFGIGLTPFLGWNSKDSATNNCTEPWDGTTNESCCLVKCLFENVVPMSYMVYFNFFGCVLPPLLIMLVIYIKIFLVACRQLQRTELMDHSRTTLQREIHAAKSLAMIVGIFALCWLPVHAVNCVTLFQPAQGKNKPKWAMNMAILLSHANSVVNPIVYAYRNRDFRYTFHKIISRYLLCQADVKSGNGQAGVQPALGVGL
Summary of the method: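 CHO cells stably transfected with human A2B supply the membranes (20 μg protein). [3H]MRS1754 at 1.2 nM final, 1 h at 25 °C in 50 mM Tris/HCl, 10 mM MgCl2, 1 mM EDTA, 0.01 w/v % CHAPS. Nonspecific binding with 1 mM NECA. Filtration and scintillation counting; % displacement at 1 μM, n = 2.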

[9] = target: T5, Adenosine receptor A1 (Homo sapiens); test: Antagonist activity at human adenosine A1 receptor expressed in CHO cells assessed as effect on forskolin-stimulated cAMP production at 1 uM; format: functional, cell-based; set-up: scale not given: the % may be the effect or the level left; conditions: filed as antagonist
Summary of the method: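 Human A1-expressing CHO cells, 2 × 10^5/well, grown overnight; in HEPES/DMEM (pH 7.4) with adenosine deaminase 0.8 IU/mL, rolipram 50 μM and cilostamide 50 μM, 30 min at 37 °C. Then CPA 1 μM, test compound 1 μM, 10 min; forskolin 10 μM added for 15 min. Stopped with ice-cold 0.1 M HCl. cAMP measured by [3H]cAMP/PKA competition; normalized to CPA (0%) and forskolin (100%). Three independent experiments in duplicate.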

[10] = target: T5, Adenosine receptor A1 (Homo sapiens); test: Antagonist activity at human adenosine A1 receptor expressed in CHO cells assessed as reversal of CPA-induced effect on forskolin-stimulated cAMP production at 10 uM; format: functional, cell-based; conditions: filed as antagonist

T3 sequence (P29274 whole entry): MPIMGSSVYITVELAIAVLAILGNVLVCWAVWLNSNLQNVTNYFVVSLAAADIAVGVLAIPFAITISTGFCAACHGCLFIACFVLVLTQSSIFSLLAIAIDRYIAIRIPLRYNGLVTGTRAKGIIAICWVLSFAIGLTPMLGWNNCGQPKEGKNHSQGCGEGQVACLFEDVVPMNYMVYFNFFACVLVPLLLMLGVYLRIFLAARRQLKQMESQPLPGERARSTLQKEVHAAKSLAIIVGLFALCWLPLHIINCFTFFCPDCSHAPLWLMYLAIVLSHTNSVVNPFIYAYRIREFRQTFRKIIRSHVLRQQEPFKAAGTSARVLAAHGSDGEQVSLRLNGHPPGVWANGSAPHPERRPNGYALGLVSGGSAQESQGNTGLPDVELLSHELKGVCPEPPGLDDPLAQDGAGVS

Structure (SMILES) | Activity [1] [%] | Ki [2] | Activity [3] [%] | Ki [4] | Ki [6] | other results
O=C(Nc1nc(-c2ccccc2)cc(-c2ccccc2)n1)C1CCC1 | 18 | 107 nM (antagonist) | 33 | – | – | –
CCC(=O)Nc1cc(-c2ccccc2)nc(-c2ccccc2)n1 | – | – | – | 22.4 nM (antagonist) | 81.9 nM (antagonist) | Selectivity ratio [5]: 2
O=C(Nc1nc(-c2ccccc2)cc(-c2ccccc2)n1)c1ccc(Cl)c(Cl)c1 | 30 | – | 0 | – | – | Activity [7]: 0%
COc1ccc(C(=O)Nc2nc(-c3ccccc3)cc(-c3ccccc3)n2)cc1 | 41 | – | 45 | – | – | Activity [7]: 31%
O=C(Nc1nc(-c2ccccc2)cc(-c2ccccc2)n1)C1CCCC1 | 39 | 11.4 nM (antagonist) | 11 | – | – | Activity [8]: 42%
CCCC(=O)Nc1nc(-c2ccccc2)cc(-c2ccccc2)n1 | 38 | 3.7 nM (antagonist) | 7 | – | – | Activity ([8]; filed as antagonist): 54%
O=C(Nc1nc(-c2ccccc2)cc(-c2ccccc2)n1)c1cccc(Cl)c1 | 41 | 368 nM (antagonist) | 22 | – | – | –
O=C(Nc1cc(-c2ccccc2)nc(-c2ccccc2)n1)C1CCCCC1 | 32 | – | – | – | 208 nM (antagonist) | –
O=C(Nc1cc(-c2ccccc2)nc(-c2ccccc2)n1)c1ccc(Cl)cc1 | 33 | – | 0 | – | – | Activity [7]: 35%
CCC(CC)C(=O)Nc1nc(-c2ccccc2)cc(-c2ccccc2)n1 | 27 | 27.1 nM (antagonist) | 11 | – | – | –
CCCCCC(=O)Nc1cc(-c2ccccc2)nc(-c2ccccc2)n1 | – | 109 nM (antagonist) | 48 | 392 nM (antagonist) | – | –
CC(C)(C)C(=O)Nc1cc(-c2ccccc2)nc(-c2ccccc2)n1 | 49 | – | 18 | – | – | –
CCC(=O)Nc1nc(-c2ccccc2)cc(-c2ccccc2)n1 | – | 46.4 nM (antagonist) | – | 547 nM (antagonist) | 893 nM (antagonist) | –
CC(C)CC(=O)Nc1cc(-c2ccccc2)nc(-c2ccccc2)n1 | – | – | – | 447 nM (antagonist) | 157 nM (antagonist) | –
CC(C)(C)CC(=O)Nc1cc(-c2ccccc2)nc(-c2ccccc2)n1 | 39 | – | 32 | – | – | Activity [8]: 4%
CC(C)CC(=O)Nc1nc(-c2ccccc2)cc(-c2ccccc2)n1 | 23 | 25.1 nM (antagonist) | 42 | – | – | –
O=C(Nc1cc(-c2ccccc2)nc(-c2ccccc2)n1)C1CCCC1 | – | – | – | 170 nM (antagonist) | 196 nM (antagonist) | Activity ([8]; filed as antagonist): 52%; Activity [9]: 60%; Activity [10]: Antagonist
CC(=O)Nc1cc(-c2ccccc2)nc(-c2ccccc2)n1 | – | – | – | 6.88 nM (antagonist) | 489 nM (antagonist) | –

Structure (SMILES) | Activity [1] [%] | Ki [2] | Activity [3] [%] | Ki [4] | Ki [6] | other results
CC(C)C(=O)Nc1cc(-c2ccccc2)nc(-c2ccccc2)n1 | – | – | – | 267 nM (antagonist) | 376 nM (antagonist) | Selectivity ratio [5]: 24
O=C(Nc1cc(-c2ccccc2)nc(-c2ccccc2)n1)c1ccccc1 | – | – | 17 | 1300 nM (antagonist) | – | Selectivity ratio [5]: 2
CCC(CC)C(=O)Nc1cc(-c2ccccc2)nc(-c2ccccc2)n1 | 57 | – | – | – | 381 nM (antagonist) | Activity ([8]; filed as antagonist): 72%
O=C(Nc1nc(-c2ccccc2)cc(-c2ccccc2)n1)c1ccc(Cl)cc1 | – | – | 0 | 3280 nM (antagonist) | – | Activity [7]: 0%
O=C(Nc1cc(-c2ccccc2)nc(-c2ccccc2)n1)C1CC1 | – | 7.58 nM (antagonist) | – | 25 nM (antagonist) | 189 nM (antagonist) | –
COc1ccc(C(=O)Nc2cc(-c3ccccc3)nc(-c3ccccc3)n2)cc1 | – | – | 0 | 1170 nM (antagonist) | – | Activity [7]: 30%
CCC(C)C(=O)Nc1cc(-c2ccccc2)nc(-c2ccccc2)n1 (centres undefined) | – | – | – | 147 nM (antagonist) | 899 nM (antagonist) | Activity [8]: 44%; Activity [9]: 60%; Activity [10]: Antagonist
Cc1ccc(C(=O)Nc2nc(-c3ccccc3)cc(-c3ccccc3)n2)cc1 | 13 | – | 0 | – | – | Activity [7]: 37%
O=C(Nc1nc(-c2ccccc2)cc(-c2ccccc2)n1)C1CCCCC1 | 9 | 119 nM (antagonist) | 31 | – | – | –
O=C(Nc1nc(-c2ccccc2)cc(-c2ccccc2)n1)C1CC1 | – | 24.9 nM (antagonist) | – | 676 nM (antagonist) | 228 nM (antagonist) | –
O=C(Nc1cc(-c2ccccc2)nc(-c2ccccc2)n1)C1CCC1 | – | – | – | 178 nM (antagonist) | 179 nM (antagonist) | Activity ([8]; filed as antagonist): 74%
CC(C)C(=O)Nc1nc(-c2ccccc2)cc(-c2ccccc2)n1 | 45 | 8.87 nM (antagonist) | 44 | – | – | Activity ([8]; filed as antagonist): 79%
CCCC(=O)Nc1cc(-c2ccccc2)nc(-c2ccccc2)n1 | – | – | – | 167 nM (antagonist) | 124 nM (antagonist) | –
CCCCCC(=O)Nc1nc(-c2ccccc2)cc(-c2ccccc2)n1 | 24 | – | 0 | – | – | Activity [7]: 28%
CC(=O)Nc1nc(-c2ccccc2)cc(-c2ccccc2)n1 | – | – | 31 | 237 nM (antagonist) | – | –
CCCCC(=O)Nc1nc(-c2ccccc2)cc(-c2ccccc2)n1 | 23 | 27.6 nM (antagonist) | 0 | – | – | –
CC(C)(C)C(=O)Nc1nc(-c2ccccc2)cc(-c2ccccc2)n1 | 4 | 224 nM (antagonist) | 0 | – | – | –
O=C(Nc1nc(-c2ccccc2)cc(-c2ccccc2)n1)c1ccccc1 | 38 | 309 nM (antagonist) | 5 | – | – | –
